PRMT1 inh: PRMT1 methyltransferase inhibitors, primary screen, biochemical, fluorescence polarization; Protein arginine N-methyltransferase 1 (Homo sapiens), Q99873; recombinant PRMT1, activity-based probe fluorescence polarization; inhibition, % at 2.79 µM; actives 1.3% (n = 370,000);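 active = inhibition above about 21% made by adding two undisclosed values, limit read from the data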
TCR-CD3 inh: inhibitors of human TCR-CD3 interaction, primary screen, biochemical, fluorescence, TAMRA-labeled TCR probe; inhibition, % at 9.4 µM; actives 0.37% (n = 360,000); in the data active = inhibition above about 19%;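 note: recombinant mutant TCR 2C K166C tagged with TAMRA read by polarization; 0% = receptor in buffer alone and 100% = receptor with positive control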
HTRA1 inhibitor: HTRA1 serine protease inhibitors, primary screen, biochemical, fluorescence polarization, HTS. AID 504803, 2011. Q92743. recombinant HTRA1, FP-rhodamine activity-based probe. actives 0.5% (n = 340,000). inhibition, % at 5.96 µM; in the data active = inhibition above about 36%;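 note: 0% = enzyme with DMSO and 100% = wells lacking enzyme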
ABHD4 inh: ABHD4 inhibitors, primary screen, biochemical, fluorescence polarization, mouse | purified mABHD4, FP-Rh probe fluorescence polarization | (Lyso)-N-acylphosphatidylethanolamine lipase (Mus musculus), Q8VD66 | inhibition, % at 8.92 µM | actives 0.54% (n = 370,000);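 active = inhibition exceeding the mean over every tested compound plus 3 SD, cut at about 30% in these data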;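 note: 0% = plate median of compound wells and 100% = S159A mutant with DMSO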
Target sequence (Q8VD66 whole entry, looked up): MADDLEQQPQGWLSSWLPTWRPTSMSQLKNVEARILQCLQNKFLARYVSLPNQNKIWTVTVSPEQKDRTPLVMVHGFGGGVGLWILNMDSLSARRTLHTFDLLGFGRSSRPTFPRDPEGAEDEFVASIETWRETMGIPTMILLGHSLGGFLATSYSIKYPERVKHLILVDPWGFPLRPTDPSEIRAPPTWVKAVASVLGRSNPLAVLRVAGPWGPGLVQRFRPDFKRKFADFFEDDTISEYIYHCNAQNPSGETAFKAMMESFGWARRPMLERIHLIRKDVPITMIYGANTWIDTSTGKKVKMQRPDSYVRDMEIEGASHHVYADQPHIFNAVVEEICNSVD
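system = mouse ABHD4 enzyme, wild type | medium = HEPES pH 7.0, NaCl, Pluronic buffer | also added = FP-Rh probe | incubation = Enzyme–compound pre-incubation 45 min, then probe 60 min, both 25 °C | technique = fluorescence polarization, excitation 525 nm, emission 598 nm, BODIPY TMR filters | controls = S159A mutant high control, sample median low control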
SIAE inh: human SIAE inhibitors, primary screen, biochemical, fluorescence polarization, FP-Rh probe, 1536-well HTS. Sialate O-acetylesterase (Homo sapiens), Q9HAT2. SIAE FP-Rh probe binding. inhibition, % at 9.66 µM. actives 0.69% (n = 370,000);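 active = inhibition above a cutoff: mean of compounds within the control limits plus 3 SD of those, cut at about 17% in these data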;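 note: 0% = plate median of compound wells and 100% = probe without SIAE protein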
rCAG binder: binders of r(CAG) RNA repeats, primary screen, biochemical, fluorescence | actives 1.3% (n = 370,000) | AID 651821, 2012 | r(CAG) RNA repeat, TO-PRO-1 dye displacement fluorescence | inhibition, % at 3 µM;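 active = inhibition above the plate cutoff, the mean of all test compounds on that plate plus 3 SD, cut at about 35% in these data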;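 note: 0% = DMSO alone and 100% = 100 µM mitoxantrone as full dye displacement; higher means more dye released from RNA so lower well fluorescence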
SIAE inh conf: human SIAE inhibitors, retest, confirmation, biochemical, fluorescence polarization, FP-Rh probe, triplicate | shares compounds with SIAE inh | actives 13% (n = 2,300) | inhibition, % at 9.66 µM | SIAE FP-Rh activity-based probe;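 active = mean inhibition of the replicates above the hit cutoff set in the primary screen, cut at about 17% in these data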;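 note: 0% = SIAE with DMSO and probe and 100% = probe without SIAE; inhibitors lower polarization as more probe stays unbound to SIAE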
* = called active by the depositor; . = no result shown. Sampled rows, rich in hits. Any-hit rate of the full collection: about 3.5%.

SMILES	PRMT1 inh	TCR-CD3 inh	HTRA1 inhibitor	ABHD4 inh	SIAE inh	rCAG binder	SIAE inh conf
CCOc1ccc(NC(=O)Cn2sc3nc(C)cc(C)c3c2=O)cc1	.	.	0	.	.	.	.
COc1ccccc1NC(=S)NCCN1CCOCC1	-5	-5	-3	-2	17*	0	3
CCCCN(C(=O)C1=COCCO1)c1c(N)n(CCC)c(=O)[nH]c1=O	0	3	8	0	20*	-4	-6
O=P(c1ccccc1)(c1ccccc1)C(O)c1ccncc1 (stereo not drawn)	6	5	4	10	24*	-2	1
CC(C)c1nnc(NC(=O)c2nc(S(=O)(=O)Cc3ccc(F)cc3)ncc2Cl)s1	6	9	5	5	-3	14	.
O=C(Nc1ccc([N+](=O)[O-])cc1)Nc1ccc(N2CCOCC2)c2nonc12	-9	3	2	0	19*	1	11
COc1ccc(C(C(=O)N(C)C2CCCC2)N(Cc2ccc(F)cc2)C(=O)c2sccc2Cl)cc1OC (stereo not drawn)	-3	.	.	-2	4	0	.
COc1ccc(C(C(=O)N(C)C2CCCC2)N(Cc2ccc(F)cc2)C(=O)c2cc(C)on2)cc1OC (stereo not drawn)	-5	.	.	5	2	-1	.
O=C1NC(=O)/C(=C/c2cccc(O)c2)N1	-3	-3	3	4	17*	7	-1
FC(F)(F)c1ccc2c(c1)NCC1CCCN21 (stereo not drawn)	2	-2	3	29	18*	-2	3
COc1ccc(CSc2nnc(SCC(=O)Nc3ccccc3-c3ccccc3)s2)cc1	-1	.	.	-12	-6	9	.
Cc1cccc(CCNC(=O)c2ccc(Sc3ccccc3Cl)c([N+](=O)[O-])c2)c1	-10	.	.	-8	-6	2	.
O=C(NNC(=O)C1CC1c1ccccc1)c1cccc([N+](=O)[O-])c1 (stereo not drawn)	1	-1	4	-1	18*	1	1
Cn1c(=O)c2cc(S(=O)(=O)N3CCN(Cc4ccccc4)CC3)ccc2n(C)c1=O	-3	.	.	3	4	4	.
O=C(CSc1nnc(-c2cccnc2)n1Cc1ccco1)Nc1cc(Cl)ccc1F	-1	.	.	3	0	0	.
O=C(NCc1ccco1)C1CCN(S(=O)(=O)c2ccccc2C(F)(F)F)CC1	3	-3	-1	-1	0	3	.
CCCCCCCC1CC(CSc2ncn[nH]2)OC1=O (stereo not drawn)	0	3	-1	-5	1	-3	.
Cn1cnnc1SCC(=O)c1cc2ccccc2oc1=O	8	-5	26	16	18*	25	6
COc1ccc2c(c1)-c1nc(NC(=O)c3ccco3)sc1CC2	0	2	-23	-9	19*	5	-10
Cc1ccc2cccc(N)c2n1	0	10	12	5	32*	-2	5
CCOC(=O)c1csc(NC(=O)C2CCCN(S(=O)(=O)c3ccc([N+](=O)[O-])cc3)C2)n1 (stereo not drawn)	-2	.	.	-2	1	3	.
O=C(Nc1ccc(Cl)cc1C(F)(F)F)c1ccccc1Cl	-3	-8	-8	-3	29*	-2	-5
COC(=O)C1CN(Cc2cn(CCOC(C)=O)nn2)CCS(=O)(=O)N1Cc1ccccc1 (stereo not drawn)	-5	.	.	-1	-3	1	.
CC(=O)NC1CCCCN(Cc2ccc(Cl)cc2)C1=O (stereo not drawn)	-8	.	.	-3	4	2	.
CS(=O)(=O)NCCCCCCNS(C)(=O)=O	-4	4	4	-5	17*	0	0
CN(Cc1ccccc1)S(=O)(=O)c1cccc(C(=O)OCc2cccc([N+](=O)[O-])c2)c1	-2	.	.	3	12	7	.

Bioassay records deposited in PubChem BioAssay by The Scripps Research Institute Molecular Screening Center.
